Assay outcomes deposited in PubChem by The Scripps Research Institute Molecular Screening Center.
MsrA inh – inhibitors of bovine MsrA; hit rate 0.75% among 360,000; inhibition, % at 15.5 µM; purified bovine MsrA, absorbance read-out;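 further: 0% = vehicle wells with enzyme and 100% = reference inhibitor wells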
MC4R antagonist – antagonists of human melanocortin 4 receptor (MC4R). P32245. MC4R-expressing cells, MTII-stimulated cAMP, LANCE TR-FRET. inhibition, % at 6.5 µM. hit rate 0.48% among 360,000;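 active means inhibition above its plate's cutoff, the mean of tested wells on that plate plus 3 SD, cut at about 29% in these data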;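 further: 0% = Melanotan II alone and 100% = Melanotan II plus saturating MCL0020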
Target sequence (P32245 whole entry, looked up): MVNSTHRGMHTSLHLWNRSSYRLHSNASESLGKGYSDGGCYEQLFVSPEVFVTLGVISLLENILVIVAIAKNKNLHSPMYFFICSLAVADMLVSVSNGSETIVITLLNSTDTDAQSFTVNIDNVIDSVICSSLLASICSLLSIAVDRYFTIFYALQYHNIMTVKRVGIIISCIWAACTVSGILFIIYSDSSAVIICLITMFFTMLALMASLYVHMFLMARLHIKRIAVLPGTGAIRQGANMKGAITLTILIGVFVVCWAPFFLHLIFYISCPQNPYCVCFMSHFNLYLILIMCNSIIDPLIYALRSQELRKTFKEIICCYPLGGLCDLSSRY
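System: U2OS cells stably expressing human melanocortin 4 receptor (MC4R). Reagent: Melanotan II challenge after compound preincubation. Doses: 6.5 µM. Times: 30-min compound, 1-h challenge, 1-h detection, room temperature. Measured by: TR-FRET with Eu-cAMP and labeled anti-cAMP, 671 nm. Replicates: singlicate.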
MsrA act – activators of bovine methionine sulfoxide reductase A; activation, % at 10.6 µM; purified bovine MsrA, absorbance read-out; hit rate 0.3% among 360,000; in the data active means activation above about 7.5%;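 further: 0% = vehicle and 100% = reference activator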
MC4R ag barr – human MC4R agonism via beta-arrestin. P32245. U2OS MC4R beta-arrestin complementation, luminescence; percent of melanotan II response, DMSO zero. activation, % at 8.9 µM. hit rate 0.98% among 360,000. AID 540308;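 active means activation above a per-plate cutoff, the mean activation of sample wells on that plate plus 3 SD, cut at about 8% in these data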
MsrA conf – confirmation of bovine MsrA inhibitors | purified bovine MsrA, absorbance read-out | hit rate 41% among 2,300 | shares compounds with MsrA inh | inhibition, % at 15.5 µM;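 further: coupled to thioredoxin reductase with NADPH and selenocystamine and DMSO as substrate; 0% = vehicle only and 100% = full effect of reference inhibitor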
Starred values were filed as active, the others as inactive; · = no result given. In the library only some 2.3% were active in any assay of this set; here they are far more common. Unless noted, no stated cut-off is given here; in the data, active means inhibition above about 4.5%; inactive means the rest.

SMILES	MsrA inh	MC4R antagonist	MsrA act	MC4R ag barr	MsrA conf
Cc1cc(C([O-])=C(C(=S)Nc2ccccc2)[n+]2ccccc2)c(C)n1-c1ccccc1	1	-2	-10	-2	·
CC(=O)c1cnc(N(C)C)s1	6.5*	8	-3	-2	4
O=C(Cn1ccc(NC(=O)OCc2ccccc2)nc1=O)NCCCN1CCCC1=O	2	2	-11	1	·
N#C/C(=C/Nc1ccccc1)c1ccsc1	4.8*	1	-15	3	2
CON(C)c1nc(OCCNC(=O)OCc2ccc(Cl)cc2Cl)nc(N(C)C)n1	-1	2	-1	-1	·
O=C(N/N=C/c1ccc(-c2ccccc2C(=O)O)o1)c1cccs1	6.8*	-2	-5	-2	4.6*
Cn1c(O)c(N=Nc2ccccc2)c2ccccc21	-1	-4	-6	0	·
CC12CCC(C(=O)NCc3ccccc3)(OC1=O)C2(C)C (stereo unspecified)	-1	-1	-10	-1	·
CCOP(=O)(OCC)C(NC(=O)Nc1cccc(Cl)c1)C(N)=O (stereo unspecified)	-1	-4	-11	-2	·
Cc1ccc(NC(=O)C2CCN(S(=O)(=O)c3c(C)noc3/C=C/N(C)C)CC2)cc1	0	3	-4	-1	·
COc1ccc(/C=[N+](\[O-])C2N(c3ccccc3)C(=S)SC2(C)C)cc1OC (stereo unspecified)	5.0*	1	-5	-2	3
COC(=O)CSC1=C(C#N)C(=O)NC(c2ccccc2)S1 (stereo unspecified)	6.1*	1	-19	-1	4.8*
CC(C)C(=O)Nc1cc(C(F)(F)F)ccc1N1CCOCC1	2	1	0	0	·
CCc1nnc(N/N=C/c2ccc(O)c(OC)c2)n1N	0	8	5	1	·
O=C(O)c1ccc(NC2=C/C(=N/S(=O)(=O)c3cccs3)c3ccccc3C2=O)cc1	62*	-10	-2	-4	66*
CCN(CC)S(=O)(=O)c1ccc(N/N=C/c2ccc(O)cc2)nc1	5.7*	-2	-4	2	4.9*
C=CCN=C1CC(C)(C)CC(=O)/C1=C(\O)c1ccccc1	1	0	-11	1	·
c1ccc(-n2cc(CNCCc3cscn3)c(-c3ccc4c(c3)OCO4)n2)cc1	6.3*	6	-3	0	1
C[C@]12c3[nH]c4cc(-c5ccco5)ccc4c3CCN1C(=O)[C@@H](CC(=O)NCCN1CCOCC1)C[C@@H]2C(=O)N1CCCCC1	0	8	6	0	·
Cc1cc2nc(-c3ccc(SCC(=O)Nc4ccc(S(=O)(=O)N5CCCC5)cc4)nc3)[nH]c2cc1C	5.0*	10	-8	-1	3
CC(C)(C)OC(=O)N1CCN(C(=O)c2[nH]cnc2C(=O)N[C@@H](Cc2ccccc2)C(=O)OCc2ccccc2)CC1	-2	22	0	0	·
COc1cc2c(cc1OC)CN(Cc1cc(=O)n3c(-c4ccccc4)csc3n1)CC2	0	8	-1	1	·
Cc1nc(Cl)cc(N/N=C/c2ccc(O)cc2O)n1	5.7*	-28	-9	-1	6.2*
NC(=O)c1c(N)sc(=S)n1CC1CCCO1 (stereo unspecified)	2	-1	-10	-2	·
Cn1cnc([N+](=O)[O-])c1Sc1nc(N)nc2c1ncn2C1CC(O)C(CO)O1 (stereo unspecified)	5.5*	7	-1	0	3
SMILES	MsrA inh	MC4R antagonist	MsrA act	MC4R ag barr	MsrA conf
O=C(NCCN1C(=O)S/C(=C\c2ccccc2F)C1=O)C1=COCCO1	4.8*	-7	-5	0	2
O=C(N/N=C\C=C\c1ccc2c(c1)OCO2)c1cccnc1	8.0*	-27	-15	-1	5.7*
Cc1cc(C)nc(NC(=O)c2cnc3sccn3c2=O)n1	5.5*	-5	-5	-1	4.7*
CN(C)c1ccc(/C=N/N=C2/SC(CC(=O)O)C(=O)N2c2ccc(O)cc2)cc1 (stereo unspecified)	5.4*	-5	-6	-2	5.0*
FC(F)(F)c1ccc(N=Cc2sc(N3CCOCC3)nc2-c2ccccc2)cc1	18*	4	-2	3	17*
CCOC(=O)c1c(C)[nH]c(C(=O)Cn2nnc(-c3ccccc3Cl)n2)c1C	3	4	-4	2	·
Cc1nn(-c2ccccc2)c(N)c1N=Nc1ccccc1	5.3*	-17	-6	-3	2
Cc1ccccc1NC(=O)c1oc(=O)c2ccccc2c1-c1ccccc1	1	-3	-2	-1	·
O=c1cc2[nH]c3ccccc3c(=O)n2nc1-c1ccccc1	4.9*	0	-6	-2	1
Fc1ccc(Cn2nnnc2C(c2ccc(Cl)cc2)N2CCSCC2)cc1 (stereo unspecified)	0	10	-2	-1	·
O=C(NCc1ccco1)c1ccc(=O)oc1	7.9*	-3	-6	-1	6.2*
O=C(CCN1CCN(C(=O)c2ccco2)CC1)Nc1ccc(F)cc1	1	9	-4	-2	·
N#Cc1cc([N+](=O)[O-])ccc1NC(=O)CSc1n[nH]c(=O)n1C1CC1	1	4	-1	-1	·
Cc1ccc(/C=C2/SC(=O)N(CC(=O)N3CCOCC3)C2=O)s1	1	-14	-5	-3	·
CCOc1cc(/C=N/NC(=O)c2ccc(CN3CCOCC3)cc2)ccc1OC	5.3*	-10	-12	2	4
COc1ccc(C(=O)CSc2nc3ccccc3n2CC(=O)c2ccccc2)cc1	1	10	-1	-2	·
COc1cc(CNc2ncnc3c2ncn3[C@H]2CN(CCc3ccccc3)C[C@@H](CO)O2)cc(OC)c1OC	-1	8	-6	-1	·
CCC1SC2=NC(C)=C(C(=O)OCCOC)C(c3ccc(C(=O)OC)cc3)N2C1=O (stereo unspecified)	4.9*	14	-2	0	2
CS(=O)(=O)Nc1ccc(C(=O)NCCSCc2ccccc2)cc1	2	-5	2	-1	·
CCS(=O)(=O)CCSc1nc2ccccc2o1	6.1*	-3	-2	-1	4
Cc1ccc(C2(c3noc(CN4CCC(C(=O)N5CCOCC5)CC4)n3)CCCC2)cc1	4.7*	11	-1	-1	0
Cc1csc(NC(=O)CSc2nc3sc(C)c(C)c3c(=O)[nH]2)n1	-1	-1	-11	4	·
C/C(=N\NC(=O)c1cccc(C)c1)c1ccc(N2CCOCC2)cc1	5.3*	-12	-11	0	3
O=C(O)c1ccc(/C=N/NC(=O)c2ccc(NS(=O)(=O)c3cccs3)cc2)cc1	5.5*	17	-5	2	5.5*
O=C(NN=Cc1ccc(F)cc1)c1ccccc1NS(=O)(=O)c1cccs1	1	-4	-5	2	·
SMILES	MsrA inh	MC4R antagonist	MsrA act	MC4R ag barr	MsrA conf
COc1ccc(-c2cc(C(F)(F)F)nc(S(C)(=O)=O)n2)cc1	5.4*	4	-9	-4	2
CCOc1cc(C)cc2oc(=O)cc(-c3ccccc3)c12	6.5*	-4	-1	5	5.1*
Cc1nc(C)c(C(=O)N/N=C/c2c[nH]c3ccccc23)s1	·	1	-2	-1	·
COCCn1c(/C=C/c2ccccc2)nc2ccccc21	5.1*	18	-5	0	4
CN(Cc1ccccc1)C1=CC(=[N+]2CCCC2)CC(C)(C)C1	5.5*	5	-5	0	3
CCc1cc2c(=O)c(-c3nc4ccccc4n3C)c(C)oc2c(CN(CC)CC)c1O	5.3*	13	-2	0	4
CC(=O)OCC(=O)Nc1ccc(N=Nc2ccccc2)cc1	5.9*	-5	-6	-2	4
